Among the data in ChEMBL document CHEMBL3045051 (Med Chem Res, 2011) are Activity, inhibition and IC50 values, retold here.

Calls of active or inactive are those of the source. No cut-off for these calls is given here.

In experiment [1] the test system is Coxsackievirus B4. Description: Antiviral activity against Human coxsackievirus B4 infected VERO cells assessed as inhibition of virus-induced cytopathicity. Format: functional, organism-based. In a few lines: (§1)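 Confluent monolayers (feline kidney Crandell, Vero, HEL or HeLa, as named for each virus) were infected with 100 CCID50 of virus and allowed to adsorb for 1 h. Unbound virus was then removed, and cultures were incubated with test compound in serial dilutions (200, 40, 8 … µM). Cytopathicity was scored once untreated infected controls reached complete cytopathic effect.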
A general note: Cytopathic effects are the visible damage that an infection or toxin causes in cultured cells.

In experiment [2] the target is T1, Seed linoleate 13S-lipoxygenase-1 (Glycine max) (UniProt P08170).
T1 sequence (whole entry): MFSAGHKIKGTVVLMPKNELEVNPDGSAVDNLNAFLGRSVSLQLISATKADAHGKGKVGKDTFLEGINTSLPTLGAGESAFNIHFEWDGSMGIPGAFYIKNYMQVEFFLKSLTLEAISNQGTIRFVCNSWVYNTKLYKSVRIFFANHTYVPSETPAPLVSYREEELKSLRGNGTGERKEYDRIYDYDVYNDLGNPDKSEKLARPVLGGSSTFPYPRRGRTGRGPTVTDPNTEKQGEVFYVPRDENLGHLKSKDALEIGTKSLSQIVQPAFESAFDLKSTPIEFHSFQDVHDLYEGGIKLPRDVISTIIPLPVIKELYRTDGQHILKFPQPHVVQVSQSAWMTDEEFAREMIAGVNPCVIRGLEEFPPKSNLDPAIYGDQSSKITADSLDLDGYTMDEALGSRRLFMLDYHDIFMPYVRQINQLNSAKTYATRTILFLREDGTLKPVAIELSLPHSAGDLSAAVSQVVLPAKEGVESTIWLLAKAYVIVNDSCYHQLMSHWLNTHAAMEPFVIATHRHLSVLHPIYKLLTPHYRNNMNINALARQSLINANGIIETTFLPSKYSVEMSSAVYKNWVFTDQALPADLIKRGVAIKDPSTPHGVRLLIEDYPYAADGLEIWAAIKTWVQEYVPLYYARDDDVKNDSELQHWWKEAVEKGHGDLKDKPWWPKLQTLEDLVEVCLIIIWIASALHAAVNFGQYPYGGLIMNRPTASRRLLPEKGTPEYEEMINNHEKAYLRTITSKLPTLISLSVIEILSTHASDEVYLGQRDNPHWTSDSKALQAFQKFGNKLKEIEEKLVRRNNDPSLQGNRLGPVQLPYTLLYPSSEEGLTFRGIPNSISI
Kind of experiment: Inhibition of Glycine max (soybean) lipoxygenase using sodium linoleate as substrate at 1 X 10^-4.

The next experiment relates to Human alphaherpesvirus 2. Description: Antiviral activity against Human herpesvirus 2 strain G infected human HEL cells assessed as inhibition of virus-induced cytopathicity. Format: functional, organism-based. The method, boiled down:
as §1

Experiment [3] deals with Mammalian orthoreovirus 1. Description: Antiviral activity against Mammalian orthoreovirus 1 infected VERO cells assessed as inhibition of virus-induced cytopathicity. Format: functional, organism-based. In a few lines:
as §1

Experiment [4] concerns Radical scavenging activity. Description: Antioxidant activity assessed as DPPH radical scavenging activity at 5 X 10^-5 M after 60 min. The class given is functional. In a few lines: (§2)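 Test compound was mixed with DPPH (0.05 and 0.1 mM) in ethanol. Absorbance at 517 nm was read after 20 and 60 min and compared with the NDGA standard, with ethanol as control. Each experiment was run at least in triplicate, and the SD of absorbance was <10% of the mean.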

Another experiment deals with Sindbis virus. Kind of experiment: Antiviral activity against Sindbis virus infected Hela cells assessed as inhibition of virus-induced cytopathicity. The class given is functional, organism-based.
The target in experiment [5] is T2, Seed linoleate 13S-lipoxygenase-1 (Glycine max, UniProt P08170).
T2 sequence (P08170 whole entry): T1 sequence (whole entry)
Kind of experiment: Inhibition of Glycine max (soybean) lipoxygenase using sodium linoleate as substrate.

Experiment [6] relates to Radical scavenging activity. Kind of experiment: Antioxidant activity assessed as DPPH radical scavenging activity at 1 X 10^-4 M after 60 min. The class given is functional. The method, boiled down:
as §2

For another experiment, the system named is Influenza A virus. Kind of experiment: Antiviral activity against Unidentified Influenza A virus (H1N2) infected MDCK cells assessed as inhibition of virus-induced cytopathicity. The class given is functional, organism-based.
Experiment [7] has as its system Vesicular stomatitis virus. Description: Antiviral activity against Vesicular stomatitis virus infected Hela cells assessed as inhibition of virus-induced cytopathicity. Format: functional, organism-based.
The test system of another experiment is Vaccinia virus. Description: Antiviral activity against Vaccinia virus infected human HEL cells assessed as inhibition of virus-induced cytopathicity. Format: functional, organism-based. The note with it: Orthopoxvirus vaccinia.
Experiment [8] is described as follows: Antioxidant activity assessed as inhibition of AAPH-induced lipid peroxidation at 1 X 10^-5 M. Format: functional.
Experiment [9] relates to Respiratory syncytial virus. Description: Antiviral activity against Respiratory syncytial virus infected human HeLa cells assessed as inhibition of virus-induced cytopathicity. The class given is functional, organism-based. The method, boiled down: as §1
For the next experiment, the system named is Feline coronavirus. Kind of experiment: Antiviral activity against Feline coronavirus infected feline kidney crandell cells assessed as inhibition of virus-induced cytopathicity. Format: functional, organism-based. In a few lines:
as §1

The subject of experiment [10] is Vesicular stomatitis virus. Kind of experiment: Antiviral activity against Vesicular stomatitis virus infected HEL cells assessed as inhibition of virus-induced cytopathicity. Format: functional, organism-based.
Experiment [11] has as its system Coxsackievirus B4. Kind of experiment: Antiviral activity against Human coxsackievirus B4 infected human HeLa cells assessed as inhibition of virus-induced cytopathicity. Format: functional, organism-based. In a few lines: as §1
The next experiment deals with Punta Toro virus. Kind of experiment: Antiviral activity against Punta Toro virus infected Hela cells assessed as inhibition of virus-induced cytopathicity. Format: functional, organism-based.
The test system of experiment [12] is Radical scavenging activity. Kind of experiment: Antioxidant activity assessed as DPPH radical scavenging activity at 5 X 10^-5 M after 20 min. Format: functional. In a few lines:
as §2
(DPPH is a stable violet radical that fades when it is reduced.)

A short description of experiment [13]: Antioxidant activity assessed as inhibition of AAPH-induced lipid peroxidation at 1 X 10^-4 M. The class given is functional.
For a further experiment, the system named is Human respirovirus 3. Description: Antiviral activity against Human parainfluenza virus 3 infected Vero cells assessed as inhibition of virus-induced cytopathicity. Format: functional, organism-based. In a few lines:
as §1

The test system of experiment [14] is Radical scavenging activity. Kind of experiment: Antioxidant activity assessed as DPPH radical scavenging activity at 1 X 10^-4 M after 20 min. Format: functional. The method, boiled down:
as §2

A further experiment relates to Human alphaherpesvirus 1. Kind of experiment: Antiviral activity against […] 1 KOS infected in human HEL cells assessed as inhibition of virus-induced cytopathicity. Format: functional, organism-based. The method, boiled down:
as §1

One may read the inhibition as how much of the control response was suppressed. For orientation: IC50 means the concentration needed to halve the response being measured. A low value points to greater potency.

As for `CC(C(=O)NC1CCCC1)c1cccc(C(OC(=O)NC2CCCC2)c2ccccc2)c1` (configuration not stated), the result (in the experiment with Coxsackievirus B4 [1]; in the experiment on Human alphaherpesvirus 2; in [3]; in the experiment on Sindbis virus; in the experiment with Influenza A virus; with Influenza A virus (H1N1)) was inactive. Further, the result (in experiment [7]; in the experiment on Vaccinia virus; in [9]; in the experiment on Feline coronavirus; in experiment [10]; in the experiment on Coxsackievirus B4 [11]) was inactive. In addition, the outcome in the experiment on Punta Toro virus, with Human respirovirus 3 and with Human alphaherpesvirus 1 was inactive. The inhibition in experiment [2] stood at 69.6%; in experiment [4], 2.8%; in [6] it was 2.3%; in [12], 3.2%; in experiment [13] it was 95.2%. Moreover, in experiment [5], it took 86 µM to reach half-maximal inhibition (IC50). The inhibition result in experiment [8] and in experiment [14] was “inactive” in each case.
As to `CC(C(=O)N1CCCCC1)c1cccc(C(OC(=O)N2CCCCC2)c2ccccc2)c1` (configuration not stated), the result (in the experiment with Coxsackievirus B4 [1]; in the experiment with Human alphaherpesvirus 2; in [3]; with Sindbis virus; in the experiment with Influenza A virus; with Influenza A virus (H1N1)) was inactive. Moreover, the result (in [7]; with Vaccinia virus; in experiment [9]; in the experiment with Feline coronavirus; in experiment [10]; in the experiment with Coxsackievirus B4 [11]) was inactive. Further, the outcome in the experiment on Punta Toro virus, in the experiment with Human respirovirus 3 and in the experiment on Human alphaherpesvirus 1 was inactive. For the same compound, the inhibition result in experiment [2] is “inactive”. The inhibition is 10% in experiment [4]; 4.3% in experiment [6]; 25.5% in experiment [8]; 8.6% in [12]; 97.4% in experiment [13]; 1.7% in [14].
In the case of `CC(C(=O)NCCc1ccccc1)c1cccc(C(OC(=O)NCCc2ccccc2)c2ccccc2)c1` (configuration not stated), the outcome (in the experiment on Coxsackievirus B4 [1]; with Human alphaherpesvirus 2; in experiment [3]; in the experiment on Sindbis virus; in the experiment with Influenza A virus; in the experiment on Influenza A virus (H1N1)) was inactive. Besides, the outcome (in [7]; in the experiment with Vaccinia virus; in experiment [9]; in the experiment with Feline coronavirus; in experiment [10]; in the experiment with Coxsackievirus B4 [11]) was inactive. Moreover, the result in the experiment on Punta Toro virus, in the experiment with Human respirovirus 3 and with Human alphaherpesvirus 1 was inactive. The inhibition in experiment [2] came out at 18.9%; in experiment [4], 8.5%; in [6], 2.2%; in experiment [8], 22.5%; in [12] it was 3.6%; in [13] it was 99%. Also, in [14], the inhibition entry was “inactive”.
With `CC(C(=O)n1nnc2ccccc21)c1cccc(C(OC(=O)n2nnc3ccccc32)c2ccccc2)c1` (configuration not stated), the outcome (in the experiment with Coxsackievirus B4 [1]; in the experiment on Human alphaherpesvirus 2; in experiment [3]; with Sindbis virus; with Influenza A virus; with Influenza A virus (H1N1)) was inactive. For the same compound, the outcome (in [7]; with Vaccinia virus; in experiment [9]; in the experiment with Feline coronavirus; in experiment [10]; in the experiment with Coxsackievirus B4 [11]) was inactive. Besides, the result with Punta Toro virus, in the experiment with Human respirovirus 3 and in the experiment on Human alphaherpesvirus 1 was inactive. Further, the inhibition in [2] worked out at 95%; in experiment [4] it was 3.7%; in experiment [6], 5.4%; in experiment [8], 15%; in experiment [12] it was 2.9%; in experiment [13] it was 98%. Also, the inhibition in experiment [14] stood at 2.5%. The IC50 in experiment [5] came to 21 µM.
For `CC(C(=O)O)c1cccc(C(=O)c2ccccc2)c1` (configuration not stated) [KETOPROFEN], the outcome (with Coxsackievirus B4 [1]; in the experiment on Human alphaherpesvirus 2; in experiment [3]; in the experiment with Sindbis virus; with Influenza A virus; in the experiment with Influenza A virus (H1N1)) was inactive. Also, the outcome (in experiment [7]; with Vaccinia virus; in experiment [9]; with Feline coronavirus; in [10]; in the experiment with Coxsackievirus B4 [11]) was inactive. Further, the outcome in the experiment on Punta Toro virus, in the experiment with Human respirovirus 3 and in the experiment on Human alphaherpesvirus 1 was inactive. Further, the inhibition in [4] was 3.1%; in experiment [6], 7.2%; in [12], 6.4%; in experiment [14], 8.1%. For the same compound, in experiment [5], the IC50 is 130 µM.
On to `CC(C(=O)NC1CCCCC1)c1cccc(C(OC(=O)NC2CCCCC2)c2ccccc2)c1` (configuration not stated), for which the result (with Coxsackievirus B4 [1]; with Human alphaherpesvirus 2; in experiment [3]; in the experiment with Sindbis virus; with Influenza A virus; in the experiment on Influenza A virus (H1N1)) was inactive. The result (in experiment [7]; with Vaccinia virus; in experiment [9]; in the experiment on Feline coronavirus; in [10]; in the experiment on Coxsackievirus B4 [11]) was inactive. Also, the outcome with Punta Toro virus, with Human respirovirus 3 and in the experiment on Human alphaherpesvirus 1 was inactive. Moreover, the inhibition in [2] was 22.7%; in experiment [4] it was 3.1%; in experiment [8] it was 5.4%; in [12], 2%; in experiment [13], 96.1%. Besides, the inhibition entry in [6] and in experiment [14] was “inactive” throughout.
